The values that follow come from publication PMC7396962 (Xenobiotica; the fate of foreign compounds in biological …, 2020).

One data set deals with pooled HLM. The data set can be described thus: Glucuronidation of CA in pooled HLM. In kind it is in vitro ADME, human. The settings on record: higher than phase I metabolism. The gist of the method:
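Pooled human liver microsomes (1 mg/mL) with test compound 0.16–80 μM, UDPGA 3.5 mM, alamethicin 22 μg/mL, saccharolactone 4.4 mM and MgCl2 0.88 mM in Tris-HCl pH 7.4, 37 °C for 60 min. Phase I run in parallel with 1 mM NADPH. Metabolites quantified by UHPLC-UV (270 nm) as parent equivalents; kinetics fitted by model, CLint = Vmax/Km; triplicate.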

Data set [1] deals with expressed human CYP enzymes. Nature of the data set: Reaction phenotyping with twelve expressed CYP enzymes. In kind it is in vitro ADME. The method in brief: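 Twelve expressed human CYPs (1–1.2 mg/mL) with test compound 0.16–80 μM, NADPH 1 mM and MgCl2 in 50 mM Tris-HCl pH 7.4, 37 °C, 60 min. Controls lacked NADPH. Acetonitrile quench, then UHPLC-UV/Q-TOF MS. Formation rates given as pmol/min/mg protein. Kinetics fitted after Eadie–Hofstee inspection; CLint = Vmax/Km; triplicate.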

The next data set deals with T1, CYP2C8 (Homo sapiens, UniProt P10632).
T1 sequence (P10632 1-490): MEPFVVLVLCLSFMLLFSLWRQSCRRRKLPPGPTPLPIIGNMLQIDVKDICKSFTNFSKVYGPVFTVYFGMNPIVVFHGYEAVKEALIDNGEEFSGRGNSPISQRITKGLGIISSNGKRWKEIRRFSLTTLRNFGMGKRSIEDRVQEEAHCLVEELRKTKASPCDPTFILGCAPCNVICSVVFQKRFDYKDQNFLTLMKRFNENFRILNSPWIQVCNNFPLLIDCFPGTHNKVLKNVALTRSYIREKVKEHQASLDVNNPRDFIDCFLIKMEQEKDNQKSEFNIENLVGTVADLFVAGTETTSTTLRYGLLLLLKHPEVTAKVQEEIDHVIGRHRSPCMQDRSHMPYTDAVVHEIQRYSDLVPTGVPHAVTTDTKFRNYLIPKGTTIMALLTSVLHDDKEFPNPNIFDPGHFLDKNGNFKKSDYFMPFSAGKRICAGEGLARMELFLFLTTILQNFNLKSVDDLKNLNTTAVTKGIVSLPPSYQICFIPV
In kind it is in vitro ADME. The settings on record: panel of HLMs (n = 9), substrate 10 μM, p = 0.001. The method in brief:
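Nine individual human liver microsomes (1 mg/mL) each incubated with test compound at 10 μM plus 1 mM NADPH, pH 7.4, 37 °C, 60 min. Oxidation rates correlated by linear regression (r) with each donor's paclitaxel 6-hydroxylation activity. p < 0.05 taken as significant.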

For another data set, the target named is T2, MRP4 (Homo sapiens, UniProt O15439).
T2 sequence (O15439 1-1325): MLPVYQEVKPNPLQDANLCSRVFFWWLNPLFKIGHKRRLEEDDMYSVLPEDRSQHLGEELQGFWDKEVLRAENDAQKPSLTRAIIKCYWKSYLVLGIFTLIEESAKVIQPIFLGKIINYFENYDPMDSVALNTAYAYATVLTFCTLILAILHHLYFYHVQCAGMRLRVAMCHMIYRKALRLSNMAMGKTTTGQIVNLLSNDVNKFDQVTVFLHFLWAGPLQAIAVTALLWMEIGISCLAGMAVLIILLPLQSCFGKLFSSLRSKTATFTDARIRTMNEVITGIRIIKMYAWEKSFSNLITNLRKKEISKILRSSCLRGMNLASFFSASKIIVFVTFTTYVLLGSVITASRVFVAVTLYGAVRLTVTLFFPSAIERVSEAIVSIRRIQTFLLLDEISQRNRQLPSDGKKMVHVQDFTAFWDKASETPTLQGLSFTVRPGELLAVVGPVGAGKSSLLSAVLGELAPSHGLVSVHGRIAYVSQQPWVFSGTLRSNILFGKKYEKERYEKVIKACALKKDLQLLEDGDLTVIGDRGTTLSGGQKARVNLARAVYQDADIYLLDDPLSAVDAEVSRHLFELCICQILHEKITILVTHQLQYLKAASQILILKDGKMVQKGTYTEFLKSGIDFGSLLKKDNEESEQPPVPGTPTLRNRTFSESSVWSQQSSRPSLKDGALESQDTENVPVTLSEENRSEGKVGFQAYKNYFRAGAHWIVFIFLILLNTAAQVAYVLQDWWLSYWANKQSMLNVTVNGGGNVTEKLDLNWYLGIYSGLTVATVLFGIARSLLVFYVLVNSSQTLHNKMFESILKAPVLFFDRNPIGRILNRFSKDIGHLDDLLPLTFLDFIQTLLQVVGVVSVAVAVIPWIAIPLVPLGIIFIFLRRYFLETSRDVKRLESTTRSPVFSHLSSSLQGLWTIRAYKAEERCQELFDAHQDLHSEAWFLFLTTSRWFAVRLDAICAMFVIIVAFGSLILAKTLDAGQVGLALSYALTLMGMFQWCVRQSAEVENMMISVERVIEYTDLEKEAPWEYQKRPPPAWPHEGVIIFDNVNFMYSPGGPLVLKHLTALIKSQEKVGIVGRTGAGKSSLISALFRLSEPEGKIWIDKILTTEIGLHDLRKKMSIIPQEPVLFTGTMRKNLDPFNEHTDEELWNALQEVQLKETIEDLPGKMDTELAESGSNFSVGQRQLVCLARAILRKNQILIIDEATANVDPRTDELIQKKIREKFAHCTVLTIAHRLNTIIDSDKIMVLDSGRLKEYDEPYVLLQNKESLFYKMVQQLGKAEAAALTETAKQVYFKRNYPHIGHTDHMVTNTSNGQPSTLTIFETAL
The data set can be described thus: Glucuronide excretion in HeLa1A1 cells with knock-down of MRP4. In kind it is cell-based. The conditions noted are these: knock-down of MRP4 transporter. The gist of the method:
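HeLa1A1 cells at ~50% confluence transiently transfected with transporter shRNA plasmid (10 μg/mL); medium replaced at 6 h; scrambled shRNA as control. At confluence cells washed and incubated with test compound in HBSS. Extracellular glucuronide sampled over 2 h and intracellular glucuronide measured at the end. ER = V·dC/dt, CLapp = ER/Ci, fmet calculated; triplicate.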

Data set [2] concerns HepG2 hepatocellular carcinoma cell line. The settings on record: cited from earlier work.
The conditions of data set [3]: rat, in vivo; cited from earlier work.
The test system of the next data set is human UGT1A1. The conditions noted are these: cited from earlier work.

The term IC50 denotes the point on the concentration scale where inhibition reaches its midpoint. For orientation: Ki means the dissociation constant of the complex between target and ligand, obtained from inhibition or displacement.

Values after ≈ are worked out from the molar mass of the structure shown.

As for `CC(C)=CCC/C(C)=C/Cc1cc(-c2coc3cc(O)ccc3c2=O)ccc1O` [CA, Corylifol A], in the data set on pooled HLM, the “intrinsic clearance value of glucuronidation relative to phase I metabolism” value is listed as 4 fold. For the same compound, in data set [1] (CYP1A2, 1B1, 2A6, 2B6, 2E1, 3A4 and 3A5), the “metabolism of CA” value was “cannot metabolize CA at all”. Also, the “CLint values (phase I metabolic activities)” value in data set [1] (range over CYP1A1, 2C8 and 2C19) lay in the range of 13.01 to 49.36 µL/min/mg. Further, the “correlation (r) between CA-mono-oxidation and paclitaxel-6-hydroxylation” value at CYP2C8 came out at 0.921. The “fmet value of CA” value at MRP4 is given as “significant decrease”. Moreover, the “IC50, cytotoxic activity” value in data set [2] is 4.6 µg/mL (≈ 11.8 µM). Moreover, the “distribution concentrations of CA at different nuclei” value in data set [3] is 260.63 to 493.29 ng·h/g. Further, in the data set with human UGT1A1, the IC50 is 0.65 µM and the Ki is 0.79 µM.
